Measurements from publication PMC4222540 (Biochemistry, 2014).
Substitutions are numbered along the chain they refer to. Names may count otherwise. Like-named read-outs stand apart in the source and are kept apart here.

Columns and labels:
cPAH D139A [1] = biological target: T1, cPAH D139A (Chromobacterium violaceum, UniProt P30967, D139A); assay: Steady-state kinetics of phenylalanine hydroxylation; format: biochemical
T1 sequence (P30967 1-297 D139A): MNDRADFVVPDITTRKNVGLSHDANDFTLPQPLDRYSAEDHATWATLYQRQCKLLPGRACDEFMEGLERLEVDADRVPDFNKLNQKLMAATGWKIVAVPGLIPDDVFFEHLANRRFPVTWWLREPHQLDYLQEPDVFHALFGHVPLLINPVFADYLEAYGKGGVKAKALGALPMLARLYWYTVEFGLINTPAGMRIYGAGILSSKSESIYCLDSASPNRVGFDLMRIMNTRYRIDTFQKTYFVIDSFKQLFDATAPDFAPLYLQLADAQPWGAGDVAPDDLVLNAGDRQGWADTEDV

cPAH D139N [2] = biological target: T2, cPAH D139N (Chromobacterium violaceum, UniProt P30967, D139N); assay: as above; format: biochemical
T2 sequence (P30967 1-297 D139N): T1 sequence (P30967 1-297 D139A) with A139N

cPAH D139E [3] = biological target: T3, cPAH D139E (Chromobacterium violaceum, UniProt P30967, D139E); assay: as above; format: biochemical
T3 sequence (P30967 1-297 D139E): T1 sequence (P30967 1-297 D139A) with A139E

cPAH D139N [4] = biological target: T2, cPAH D139N; assay: ITC, Fe; format: binding; conditions: anaerobic, 25 °C, 2.5 mM TCEP
In short: (§1)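 Untagged cPAH (wild type or Asp139 point mutant), expressed from pET3a and purified by anion-exchange and size-exclusion chromatography, in apo form. Anaerobic ITC under argon at 25 °C: 500 μM ferrous ammonium sulfate in dialysis buffer with 2.5 mM TCEP titrated into 50 μM protein containing 2.5 mM TCEP. 18 injections of 2 μL, 180 s apart.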

cPAH D139A [5] = biological target: T1, cPAH D139A; assay: ITC, Fe; format: binding
In short: as §1

cPAH D139K [6] = biological target: T4, cPAH D139K (Chromobacterium violaceum, UniProt P30967, D139K); assay: ITC, Fe; format: binding
T4 sequence (P30967 1-297 D139K): T1 sequence (P30967 1-297 D139A) with A139K
In short: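 Untagged apo cPAH D139K, purified by anion-exchange and size-exclusion chromatography. Anaerobic ITC under argon at 25 °C with 2.5 mM TCEP in titrant and in 50 μM protein. FeSO4 titrated at 10-fold excess (500 μM) and again at 20-fold excess over protein. 18 injections of 2 μL, 180 s apart.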

cPAH D139E [7] = biological target: T3, cPAH D139E; assay: ITC, Fe; format: binding
In short: as §1

wild-type cPAH [8] = biological target: T5, wild-type cPAH (Chromobacterium violaceum, UniProt P30967); assay: ITC, Fe; format: binding; conditions: anaerobic, 25 °C, 2.5 mM TCEP
T5 sequence (P30967 1-297): T1 sequence (P30967 1-297 D139A) with A139D
In short: as §1

cPAH D139N [9] = biological target: T2, cPAH D139N; assay: ITC, L-Phe binding to iron-reconstituted enzyme with excess BH4
cPAH D139A [10] = biological target: T1, cPAH D139A; assay: as above
cPAH D139K [11] = biological target: T4, cPAH D139K; assay: as above
wild-type cPAH [12] = biological target: T5, wild-type cPAH; conditions: cited from earlier work
cPAH D139E [13] = biological target: T3, cPAH D139E; assay: ITC, L-Phe binding to iron-reconstituted enzyme with excess BH4
[14] = Steady-state kinetics: turnover; format: biochemical, Chromobacterium violaceum; conditions: for fold lower kcat relative to wild-type cPAH / kcat: enzyme variant as labelled; for kcat: DMPH4 cofactor, 20 °C, pH 7.4
In short: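 Phenylalanine hydroxylation followed by tyrosine formation at 275 nm (ε275 = 1405 L mol−1 cm−1) at 20 ± 1 °C. Enzyme ranged from 1 μM (wild type) to 30 μM (D139A), with 5-fold molar excess of ferrous ammonium sulfate, 5 mM DTT and 1000 units/mL catalase in 0.1 M O2-saturated Na-HEPES, pH 7.4. DMPH4 was varied at 1 mM Phe, and Phe was varied at 350 μM DMPH4. Triplicates were fit to Michaelis–Menten and reported as mean ± SD of three independent experiments.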

[15] = read-out: KM (DMPH), DMPH4 varied at saturated Phe (1 mM), 20 °C, pH 7.4
[16] = 20-fold excess of FeSO4, anaerobic, 25 °C, 2.5 mM TCEP
[17] = D139N, 1 mM Phe into 50 μM protein, 50 μM FeSO4, 200 μM BH4, anaerobic, 25 °C
[18] = D139A, 1 mM Phe into 50 μM protein, 50 μM FeSO4, 200 μM BH4, anaerobic, 25 °C
[19] = D139K, 1 mM Phe into 50 μM protein, 50 μM FeSO4, 200 μM BH4, anaerobic, 25 °C
[20] = D139E, 1 mM Phe into 50 μM protein, 50 μM FeSO4, 200 μM BH4, anaerobic, 25 °C

Molecule: CC1Nc2nc(N)[nH]c(=O)c2NC1C (stereo not shown) [DMPH, 6,7-dimethyl-5,6,7,8-tetrahydropterine]
- Km (cPAH D139A [1]; [15]): 254 ± 47 µM
- Km (cPAH D139N [2]; [15]): 262 ± 41 µM
- Km (cPAH D139E [3]; [15]): 236 ± 38 µM

Molecule: O=S(=O)([O-])[O-].O=S(=O)([O-])[O-].[Fe+2].[NH4+].[NH4+] [Fe(II), ferrous ammonium sulfate]
- Kd (cPAH D139N [4]): 139 ± 60 nM
- N (ITC stoichiometry) (cPAH D139N [4]): 0.7
- ΔH (cPAH D139N [4]): –4.5 ± 0.3 kcal mol^–1
- ΔS (cPAH D139N [4]): 16 cal mol^–1
- fold increase in Kd for iron vs wild type (cPAH D139A [5]): ~6 fold
- Kd (cPAH D139A [5]; anaerobic, 25 °C, 2.5 mM TCEP): 944 ± 170 nM
- N (ITC stoichiometry) (cPAH D139A [5]; anaerobic, 25 °C, 2.5 mM TCEP): 0.9
- ΔH (cPAH D139A [5]; anaerobic, 25 °C, 2.5 mM TCEP): –2.5 ± 0.1 kcal mol^–1
- ΔS (cPAH D139A [5]; anaerobic, 25 °C, 2.5 mM TCEP): 19 cal mol^–1
- fold reduction in binding affinity for iron vs wild type (cPAH D139K [6]): ~500 fold
- iron binding (ITC isotherm) (cPAH D139K [6]; 10-fold excess of FeSO4 (500 µM)): no binding was observed
- Kd (cPAH D139K [6]; [16]): 76.5 ± 0.7 µM
- N (ITC stoichiometry) (cPAH D139K [6]; [16]): 1
- ΔH (cPAH D139K [6]; [16]): 1.4 ± 0.6 kcal mol^–1
- ΔS (cPAH D139K [6]; [16]): 23 cal mol^–1
- fold increase in Kd for iron vs wild type (cPAH D139E [7]): ~4 fold
- Kd (cPAH D139E [7]; anaerobic, 25 °C, 2.5 mM TCEP): 479 ± 170 nM
- N (ITC stoichiometry) (cPAH D139E [7]; anaerobic, 25 °C, 2.5 mM TCEP): 0.8
- ΔH (cPAH D139E [7]; anaerobic, 25 °C, 2.5 mM TCEP): –1.5 ± 0.1 kcal mol^–1
- ΔS (cPAH D139E [7]; anaerobic, 25 °C, 2.5 mM TCEP): 24 cal mol^–1
- Kd (wild-type cPAH [8]): 151 ± 30 nM
- N (ITC stoichiometry) (wild-type cPAH [8]): 0.8
- ΔH (wild-type cPAH [8]): –4.0 ± 0.1 kcal mol^–1
- ΔS (wild-type cPAH [8]): 18 cal mol^–1

Molecule: N[C@@H](Cc1ccccc1)C(=O)O [L-Phe, phenylalanine]
- Kd (cPAH D139N [9]): 37 ± 3.7 µM
- N (ITC stoichiometry) (cPAH D139N [9]; [17]): 0.9
- ΔH (cPAH D139N [9]; [17]): –8.5 ± 0.7 kcal mol^–1
- ΔS (cPAH D139N [9]; [17]): –8 cal mol^–1
- Kd (cPAH D139A [10]): 39 ± 12 µM
- N (ITC stoichiometry) (cPAH D139A [10]; [18]): 1
- ΔH (cPAH D139A [10]; [18]): –10.5 ± 1.9 kcal mol^–1
- ΔS (cPAH D139A [10]; [18]): –15 cal mol^–1
- Kd (cPAH D139K [11]): 31 ± 5 µM
- N (ITC stoichiometry) (cPAH D139K [11]; [19]): 0.8
- ΔH (cPAH D139K [11]; [19]): –9.4 ± 1.3 kcal mol^–1
- ΔS (cPAH D139K [11]; [19]): –11 cal mol^–1
- Kd (wild-type cPAH [12]): 37 ± 0.3 µM
- N (ITC stoichiometry) (wild-type cPAH [12]): 0.8
- ΔH (wild-type cPAH [12]): –7.9 ± 0.8 kcal mol^–1
- ΔS (wild-type cPAH [12]): –6 cal mol^–1
- fold decrease in kcat/KM for phenylalanine vs wild type (cPAH D139A [1]): 81 fold
- fold decrease in kcat/KM for phenylalanine vs wild type (cPAH D139N [2]): 17 fold
- fold decrease in kcat/KM for phenylalanine vs wild type (cPAH D139E [3]): 7 fold
- Kd (cPAH D139E [13]): 55 ± 18 µM
- N (ITC stoichiometry) (cPAH D139E [13]; [20]): 0.6
- ΔH (cPAH D139E [13]; [20]): –13.2 ± 6.0 kcal mol^–1
- ΔS (cPAH D139E [13]; [20]): –25 cal mol^–1

B1: D139N (protein, UniProt P30967 1-297, looked up, variant D139N)
Phenylalanine-4-hydroxylase: T1 sequence (P30967 1-297 D139A) with A139N
- fold lower kcat relative to wild-type cPAH [14]: ~16 fold
- kcat [14]: 1.2 ± 0.1 s^–1

B2: wild type: wild-type phenylalanine hydroxylase from Chromobacterium violaceum (cPAH) (protein, UniProt P30967 1-297, looked up)
Phenylalanine-4-hydroxylase: T1 sequence (P30967 1-297 D139A) with A139D
- kcat [14]: 18.6 ± 0.1 s^–1

B3: D139E (protein, UniProt P30967 1-297, looked up, variant D139E)
Phenylalanine-4-hydroxylase: T1 sequence (P30967 1-297 D139A) with A139E
- fold lower kcat relative to wild-type cPAH [14]: 10 fold
- kcat [14]: 1.9 ± 0.1 s^–1

B4: D139K (protein, UniProt P30967 1-297, looked up, variant D139K)
Phenylalanine-4-hydroxylase: T1 sequence (P30967 1-297 D139A) with A139K
- catalytic activity (hydroxylation of phenylalanine to tyrosine) ([14]; nonenzymatic amounts of protein required for minimal tyrosine formation): inactive

B5: D139A (protein, UniProt P30967 1-297, looked up, variant D139A)
Phenylalanine-4-hydroxylase: T1 sequence (P30967 1-297 D139A)
- fold lower kcat relative to wild-type cPAH [14]: ~100 fold
- kcat [14]: 0.19 ± 0.01 s^–1
